Experimental data reported in ChEMBL document CHEMBL2429849, “Substrate-based fragment identification for the development of selective, nonpeptidic inhibitors of striatal-enriched protein tyrosine phosphatase” (J Med Chem, 2013).
Activity calls are given as the source filed them. No cut-off for these calls is given here.

Columns and labels:
[1] = target: T1, Dual specificity protein phosphatase 10 (Homo sapiens, UniProt Q9Y6W6); assay: Inhibition of human MKP5 using DiFMUP as substrate after 5 mins by spectrophotometric plate reader analysis
T1 sequence (Q9Y6W6 whole entry): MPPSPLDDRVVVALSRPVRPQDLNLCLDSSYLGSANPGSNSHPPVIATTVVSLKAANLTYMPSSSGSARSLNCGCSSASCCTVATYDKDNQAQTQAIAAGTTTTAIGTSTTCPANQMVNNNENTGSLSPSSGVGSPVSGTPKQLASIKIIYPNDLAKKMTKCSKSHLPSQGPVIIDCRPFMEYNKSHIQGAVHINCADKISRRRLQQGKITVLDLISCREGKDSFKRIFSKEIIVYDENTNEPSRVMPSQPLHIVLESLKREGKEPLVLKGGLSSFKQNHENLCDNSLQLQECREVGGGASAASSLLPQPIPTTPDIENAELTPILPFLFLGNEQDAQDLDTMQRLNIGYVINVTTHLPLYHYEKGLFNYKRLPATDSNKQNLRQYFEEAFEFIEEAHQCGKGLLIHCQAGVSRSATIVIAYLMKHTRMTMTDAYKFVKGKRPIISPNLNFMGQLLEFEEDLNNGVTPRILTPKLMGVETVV
Procedure, shortened: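 The […] substrate was DiFMUP. Buffer was Tris-HCl pH 8.0 with Triton X-100 and 5 mM DTT. Inhibitor was preincubated with enzyme for 5 min at 27 °C before adding substrate. Ki from nonlinear regression of initial-rate substrate–velocity data at several inhibitor concentrations; at least duplicate.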

[2] = Effective permeability of the compound at pH 7.4 by PAMPA; format: ADME; settings: read-out: Peff
[3] = target: T2, Tyrosine-protein phosphatase non-receptor type 2 (Homo sapiens, UniProt P17706); assay: Inhibition of human TC-PTP using pNPP as substrate after 5 mins by spectrophotometric plate reader analysis
T2 sequence (P17706 whole entry): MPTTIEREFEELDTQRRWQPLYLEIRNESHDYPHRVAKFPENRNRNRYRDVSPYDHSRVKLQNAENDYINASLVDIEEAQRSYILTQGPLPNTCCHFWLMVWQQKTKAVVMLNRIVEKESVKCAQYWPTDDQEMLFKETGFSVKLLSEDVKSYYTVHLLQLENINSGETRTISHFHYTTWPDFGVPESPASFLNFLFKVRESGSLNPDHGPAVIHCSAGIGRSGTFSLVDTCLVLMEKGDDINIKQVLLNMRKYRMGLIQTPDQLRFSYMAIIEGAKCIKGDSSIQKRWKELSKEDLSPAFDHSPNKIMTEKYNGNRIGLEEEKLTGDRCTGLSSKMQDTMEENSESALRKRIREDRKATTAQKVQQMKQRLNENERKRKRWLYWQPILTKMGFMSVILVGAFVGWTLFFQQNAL
Procedure, shortened: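 Selectivity assay using the STEP Ki protocol. Enzyme was preincubated 5 min at 27 °C with two- or three-fold inhibitor serial dilutions in DMSO, in imidazole/NaCl buffer at pH 7.0 with 0.01% Triton X-100 and 5 mM DTT. Reaction started with pNPP (500 μM in assay), read continuously at 405 nm for 20 min. Ki came from nonlinear regression of substrate-velocity curves, using this enzyme's pNPP KM; at least duplicate.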

[4] = target: T3, Tyrosine-protein phosphatase non-receptor type 5 (Rattus norvegicus) (UniProt P35234); assay: Inhibition of STEP in Sprague-Dawley rat embryo primary cortical neurons assessed as phosphorylation of ERK1/2 at 0.1 to 10 uM after 1 hr by Western blot analysis; settings: Cerebral cortex neuron
T3 sequence (whole entry): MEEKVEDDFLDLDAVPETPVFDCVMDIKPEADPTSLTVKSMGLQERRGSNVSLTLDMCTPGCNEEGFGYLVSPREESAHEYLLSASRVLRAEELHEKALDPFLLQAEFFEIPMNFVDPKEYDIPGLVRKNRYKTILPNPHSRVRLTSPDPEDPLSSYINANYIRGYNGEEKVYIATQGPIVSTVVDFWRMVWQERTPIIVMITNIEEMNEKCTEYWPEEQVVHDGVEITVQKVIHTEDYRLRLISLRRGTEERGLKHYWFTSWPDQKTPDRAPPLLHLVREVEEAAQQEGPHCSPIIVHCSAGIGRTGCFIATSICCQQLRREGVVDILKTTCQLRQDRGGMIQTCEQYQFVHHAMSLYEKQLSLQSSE
Procedure, shortened: (§1)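 E18 rat cortical neurons were trypsin-dissociated and plated on poly-D-lysine in Neurobasal with 2% B27, then grown 18–21 days at 37 °C. Compound was added at final 0, 0.1, 1 or 10 μM (0.1% DMSO) for 1 h at 37 °C. Cells were lysed in RIPA with protease/phosphatase inhibitors and protein measured by BCA. Phospho and total proteins were blotted by SDS-PAGE, with antibodies overnight at 4 °C and chemiluminescent detection.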

[5] = organism: Homo sapiens; assay: Selectivity ratio of Ki for human MKP5 to Ki for human STEP
Procedure, shortened: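 STEP, CD45, LAR and TC-PTP used pNPP (500 μM) in imidazole/NaCl pH 7.0 with Triton X-100, read at 405 nm for 20 min. MKP5 used DiFMUP in Tris-HCl pH 8.0. The enzyme's own pNPP KM was used in analysis; ratio of the Ki values.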

[6] = target: T3, Tyrosine-protein phosphatase non-receptor type 5 (Rattus norvegicus); assay: Inhibition of STEP in Sprague-Dawley rat embryo primary cortical neurons assessed as phosphorylation of GluN2B at 0.1 to 10 uM after 1 hr by Western blot analysis; settings: Cerebral cortex neuron; procedure, shortened: as §1

Structure (SMILES)	Ki [1] [µM]	Papp [2] [×10⁻⁶ cm/s]	Ki [3] [µM]	inhibition [4]	Ratio Ki [5]	inhibition [6]
O=P(O)(O)[C@H](O)c1ccc(-c2cccc([C@@H](O)c3ccc(Cl)c(Cl)c3)c2)cc1	340	< 0.1	164	Active	41	Active
O=P(O)(O)[C@H](O)c1ccc(-c2cccc([C@H](O)c3ccc(Cl)c(Cl)c3)c2)cc1	> 500	–	170	Active	–	Active
